Results as given in ChEMBL document CHEMBL4118021, “Studies of TAK1-centered polypharmacology with novel covalent TAK1 inhibitors” (Bioorg Med Chem, 2017).

Key:
[1] = biological target: Ribosomal protein S6 kinase alpha-1 (Homo sapiens) (UniProt Q15418); assay: Inhibition of RSK1 domain1 in human SKCO1 cells at 1 uM after 4 hrs using biotin labeled DLKPENILLDEEGHIK probe by mass-spectrometric analysis relative to control; format: cell-based; conditions: pooled result: one value given for 3 cell lines, strains, targets or settings
Outline: (§1)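 Live SK-CO-1 cells exposed to compound at 1 μM or DMSO for 4 h (KiNativ). Lysates then labeled with lysine-reactive ATP/ADP-biotin probe, and probe-labeled kinase peptides quantified by mass spectrometry. Percent inhibition of probe-dependent recovery calculated relative to DMSO-treated cells.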

[2] = biological target: Serine/threonine-protein kinase MARK2 (Homo sapiens) (UniProt Q7KZI7); assay: Inhibition of MARK2 in human SKCO1 cells at 1 uM after 4 hrs using biotin labeled DLKAENLLLDADMNIK probe by mass-spectrometric analysis relative to control; format: cell-based
[3] = biological target: Serine/threonine-protein kinase MARK2 (Homo sapiens) (UniProt Q7KZI7); assay: Inhibition of MARK2 in human SKCO1 cells at 1 uM after 4 hrs using biotin labeled EVAVKIIDKTQLNSSSLQK probe by mass-spectrometric analysis relative to control; format: cell-based
[4] = biological target: T1, Serine/threonine-protein kinase Nek9 (Homo sapiens) (UniProt Q8TD19); assay: Inhibition of NEK9 in human SKCO1 cells at 1 uM after 4 hrs using biotin labeled DIKTLNIFLTK probe by mass-spectrometric analysis relative to control; format: cell-based; outline: as §1
T1 sequence (whole entry): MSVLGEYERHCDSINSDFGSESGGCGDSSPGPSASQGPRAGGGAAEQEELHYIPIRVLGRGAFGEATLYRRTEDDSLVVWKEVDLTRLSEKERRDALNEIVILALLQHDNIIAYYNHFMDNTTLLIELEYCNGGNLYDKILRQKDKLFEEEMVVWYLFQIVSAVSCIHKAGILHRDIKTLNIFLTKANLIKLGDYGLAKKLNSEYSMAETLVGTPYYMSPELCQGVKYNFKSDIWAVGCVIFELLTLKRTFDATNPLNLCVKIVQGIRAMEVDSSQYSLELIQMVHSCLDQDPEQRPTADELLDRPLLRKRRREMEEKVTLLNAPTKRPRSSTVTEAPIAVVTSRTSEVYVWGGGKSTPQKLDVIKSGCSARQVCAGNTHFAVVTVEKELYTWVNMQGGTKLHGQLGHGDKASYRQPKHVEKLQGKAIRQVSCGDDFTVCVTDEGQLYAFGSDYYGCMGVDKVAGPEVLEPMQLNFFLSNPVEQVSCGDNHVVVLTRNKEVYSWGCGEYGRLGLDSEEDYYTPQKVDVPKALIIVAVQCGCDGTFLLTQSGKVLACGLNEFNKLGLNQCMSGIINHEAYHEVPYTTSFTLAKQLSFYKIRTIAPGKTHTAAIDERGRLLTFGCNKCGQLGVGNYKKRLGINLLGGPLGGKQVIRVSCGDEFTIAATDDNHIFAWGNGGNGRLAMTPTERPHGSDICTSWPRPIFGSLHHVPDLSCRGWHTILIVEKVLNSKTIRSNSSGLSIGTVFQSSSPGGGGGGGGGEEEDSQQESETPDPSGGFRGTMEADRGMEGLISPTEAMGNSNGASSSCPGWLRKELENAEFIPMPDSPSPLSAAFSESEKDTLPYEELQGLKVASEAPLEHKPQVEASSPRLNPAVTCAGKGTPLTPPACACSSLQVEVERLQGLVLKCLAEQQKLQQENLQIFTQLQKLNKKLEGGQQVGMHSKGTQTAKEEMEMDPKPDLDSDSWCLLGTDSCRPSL

[5] = biological target: Glycogen synthase kinase-3 alpha (Homo sapiens) (UniProt P49840); assay: Inhibition of GSK3A in human SKCO1 cells at 1 uM after 4 hrs using biotin labeled DIKPQNLLVDPDTAVLK probe by mass-spectrometric analysis relative to control; format: cell-based
[6] = biological target: STE20-like serine/threonine-protein kinase SLK (Homo sapiens) (UniProt Q9H2G2); assay: Inhibition of SLK in human SKCO1 cells at 1 uM after 4 hrs using biotin labeled DLKAGNILFTLDGDIK probe by mass-spectrometric analysis relative to control
[7] = biological target: Tyrosine-protein kinase Lyn (Homo sapiens) (UniProt P07948); assay: Inhibition of LYN in human SKCO1 cells at 1 uM after 4 hrs using biotin labeled VAVKTLKPGTMSVQAFLEEANLMK probe by mass-spectrometric analysis relative to control; format: cell-based
[8] = Increase in secretion of basic-FGF in TNFalpha activated RA patient-derived synovial fibroblasts at 0.6 to 3 uM preincubated for 3 hrs followed by TNFalpha stimulation measured after 18 hrs by sandwich immunoassay; conditions: human
Outline: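 Primary RA patient synovial fibroblasts (donor RA2159) were seeded at 1000 cells/well, grown about 24 h, then starved overnight and again about 4 h in basal medium with 0.1% BSA. Cells were pre-incubated 3 h with inhibitor (0.6 or 3 μM) or DMSO, then stimulated 18 h with 10 ng/mL TNFα. Paired wells were pooled, in biological duplicate. Pooled supernatants were diluted 1:3 and read on Luminex bead sandwich immunoassays, with mock-medium background and spiked-ligand controls.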

[9] = biological target: Dual specificity mitogen-activated protein kinase kinase 1 (Homo sapiens) (UniProt Q02750); assay: Inhibition of MAP2K1 in human SKCO1 cells at 1 uM after 4 hrs using biotin labeled IMHRDVKPSNILVNSR probe by mass-spectrometric analysis relative to control; format: cell-based
Outline: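 Live SK-CO-1 cells treated 4 h at 1 μM (DMSO control); cells lysed and lysates labeled with lysine-reactive ATP/ADP-biotin probe (KiNativ); probe-labeled kinase peptides quantified by mass spectrometry; inhibition expressed as percent reduction in probe-dependent recovery versus DMSO-treated cells.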

[10] = biological target: Cyclin-dependent kinase 2 (Homo sapiens) (UniProt P24941); assay: Inhibition of CDK2 in human SKCO1 cells at 1 uM after 4 hrs using biotin labeled DLKPQNLLINTEGAIK probe by mass-spectrometric analysis relative to control; format: cell-based
[11] = biological target: Cyclin-dependent kinase 1 (Homo sapiens) (UniProt P06493); assay: Inhibition of CDC2 in human SKCO1 cells at 1 uM after 4 hrs using biotin labeled DLKPQNLLIDDK probe by mass-spectrometric analysis relative to control; format: cell-based
[12] = biological target: 1-phosphatidylinositol 3-phosphate 5-kinase (Homo sapiens) (UniProt Q9Y2I7); assay: Inhibition of PIP5K3 in human SKCO1 cells at 1 uM after 4 hrs using biotin labeled GGKSGAAFYATEDDRFILK probe by mass-spectrometric analysis relative to control; format: cell-based; outline: as §1
[13] = biological target: 5'-AMP-activated protein kinase catalytic subunit alpha-2 (Homo sapiens) (UniProt P54646); assay: Inhibition of AMPKa2 in human SKCO1 cells at 1 uM after 4 hrs using biotin labeled DLKPENVLLDAHMNAK probe by mass-spectrometric analysis relative to control; format: cell-based
Outline: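 Live SK-CO-1 cells were treated 4 h with compound at 1 μM or DMSO, then lysed. Lysates were labeled with a lysine-reactive ATP/ADP-biotin probe and analysed by mass spectrometry. Percent inhibition is the loss of probe-dependent recovery of the kinase peptide relative to DMSO.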

Sequence of Glycogen synthase kinase-3 alpha (Homo sapiens) (P49840 2-483 limits assumed): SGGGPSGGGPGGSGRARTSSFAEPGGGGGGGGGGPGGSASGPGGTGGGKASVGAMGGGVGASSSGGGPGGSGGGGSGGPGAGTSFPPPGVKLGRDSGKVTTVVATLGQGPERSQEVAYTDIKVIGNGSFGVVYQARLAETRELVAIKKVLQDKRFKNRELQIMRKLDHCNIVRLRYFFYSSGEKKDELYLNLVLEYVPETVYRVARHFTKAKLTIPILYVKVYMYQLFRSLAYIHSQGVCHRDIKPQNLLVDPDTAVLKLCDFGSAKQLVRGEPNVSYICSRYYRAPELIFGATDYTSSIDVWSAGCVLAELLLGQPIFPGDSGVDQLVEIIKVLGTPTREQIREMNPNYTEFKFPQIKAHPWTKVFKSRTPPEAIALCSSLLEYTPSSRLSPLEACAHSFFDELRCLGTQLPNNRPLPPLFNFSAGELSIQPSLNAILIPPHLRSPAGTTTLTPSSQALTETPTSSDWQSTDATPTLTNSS
Sequence of Serine/threonine-protein kinase MARK2 (Homo sapiens) (Q7KZI7 whole entry): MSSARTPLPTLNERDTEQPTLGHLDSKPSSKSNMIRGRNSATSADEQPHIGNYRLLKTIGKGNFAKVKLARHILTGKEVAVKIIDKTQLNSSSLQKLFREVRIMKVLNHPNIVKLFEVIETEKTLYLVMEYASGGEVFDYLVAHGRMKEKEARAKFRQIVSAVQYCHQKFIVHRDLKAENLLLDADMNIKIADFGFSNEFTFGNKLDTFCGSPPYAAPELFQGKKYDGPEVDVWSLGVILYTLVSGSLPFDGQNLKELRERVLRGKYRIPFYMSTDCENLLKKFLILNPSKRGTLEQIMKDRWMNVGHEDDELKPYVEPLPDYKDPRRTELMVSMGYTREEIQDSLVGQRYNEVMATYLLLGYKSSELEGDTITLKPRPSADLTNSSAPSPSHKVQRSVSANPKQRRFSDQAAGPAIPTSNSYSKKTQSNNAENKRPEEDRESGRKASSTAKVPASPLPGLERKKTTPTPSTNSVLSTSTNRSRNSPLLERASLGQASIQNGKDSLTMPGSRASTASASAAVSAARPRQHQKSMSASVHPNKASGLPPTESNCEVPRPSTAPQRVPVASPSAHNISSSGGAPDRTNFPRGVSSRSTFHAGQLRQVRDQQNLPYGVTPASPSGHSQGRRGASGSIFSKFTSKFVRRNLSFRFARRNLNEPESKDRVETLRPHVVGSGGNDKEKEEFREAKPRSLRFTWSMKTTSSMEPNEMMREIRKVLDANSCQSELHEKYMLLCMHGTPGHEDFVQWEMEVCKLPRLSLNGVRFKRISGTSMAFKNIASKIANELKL
Sequence of Cyclin-dependent kinase 1 (Homo sapiens) (P06493 whole entry, looked up): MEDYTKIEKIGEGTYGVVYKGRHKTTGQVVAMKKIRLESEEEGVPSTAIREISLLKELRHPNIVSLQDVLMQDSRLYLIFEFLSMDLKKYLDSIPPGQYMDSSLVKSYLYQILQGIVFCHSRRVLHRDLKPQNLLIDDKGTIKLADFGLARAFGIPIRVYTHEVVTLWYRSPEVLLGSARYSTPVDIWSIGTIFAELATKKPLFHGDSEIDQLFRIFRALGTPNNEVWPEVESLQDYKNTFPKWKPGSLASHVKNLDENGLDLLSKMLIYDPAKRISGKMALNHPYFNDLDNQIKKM
Sequence of 5'-AMP-activated protein kinase catalytic subunit alpha-2 (Homo sapiens) (P54646 whole entry, looked up): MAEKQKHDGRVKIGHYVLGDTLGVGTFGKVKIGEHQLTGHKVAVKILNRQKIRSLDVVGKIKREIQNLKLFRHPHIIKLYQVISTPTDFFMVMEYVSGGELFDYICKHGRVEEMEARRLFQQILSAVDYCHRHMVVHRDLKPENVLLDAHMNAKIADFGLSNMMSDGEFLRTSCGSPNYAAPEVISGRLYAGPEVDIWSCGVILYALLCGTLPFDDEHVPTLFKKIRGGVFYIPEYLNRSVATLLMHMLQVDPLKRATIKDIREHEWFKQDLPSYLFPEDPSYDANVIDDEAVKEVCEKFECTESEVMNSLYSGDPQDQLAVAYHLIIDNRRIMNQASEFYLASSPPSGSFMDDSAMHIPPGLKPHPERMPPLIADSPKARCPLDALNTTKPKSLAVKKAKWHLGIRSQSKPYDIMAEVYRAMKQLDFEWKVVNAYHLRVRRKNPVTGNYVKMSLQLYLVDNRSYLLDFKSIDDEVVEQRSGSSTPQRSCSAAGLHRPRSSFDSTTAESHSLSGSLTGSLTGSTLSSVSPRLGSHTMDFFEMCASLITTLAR
Sequence of 1-phosphatidylinositol 3-phosphate 5-kinase (Homo sapiens) (Q9Y2I7 whole entry): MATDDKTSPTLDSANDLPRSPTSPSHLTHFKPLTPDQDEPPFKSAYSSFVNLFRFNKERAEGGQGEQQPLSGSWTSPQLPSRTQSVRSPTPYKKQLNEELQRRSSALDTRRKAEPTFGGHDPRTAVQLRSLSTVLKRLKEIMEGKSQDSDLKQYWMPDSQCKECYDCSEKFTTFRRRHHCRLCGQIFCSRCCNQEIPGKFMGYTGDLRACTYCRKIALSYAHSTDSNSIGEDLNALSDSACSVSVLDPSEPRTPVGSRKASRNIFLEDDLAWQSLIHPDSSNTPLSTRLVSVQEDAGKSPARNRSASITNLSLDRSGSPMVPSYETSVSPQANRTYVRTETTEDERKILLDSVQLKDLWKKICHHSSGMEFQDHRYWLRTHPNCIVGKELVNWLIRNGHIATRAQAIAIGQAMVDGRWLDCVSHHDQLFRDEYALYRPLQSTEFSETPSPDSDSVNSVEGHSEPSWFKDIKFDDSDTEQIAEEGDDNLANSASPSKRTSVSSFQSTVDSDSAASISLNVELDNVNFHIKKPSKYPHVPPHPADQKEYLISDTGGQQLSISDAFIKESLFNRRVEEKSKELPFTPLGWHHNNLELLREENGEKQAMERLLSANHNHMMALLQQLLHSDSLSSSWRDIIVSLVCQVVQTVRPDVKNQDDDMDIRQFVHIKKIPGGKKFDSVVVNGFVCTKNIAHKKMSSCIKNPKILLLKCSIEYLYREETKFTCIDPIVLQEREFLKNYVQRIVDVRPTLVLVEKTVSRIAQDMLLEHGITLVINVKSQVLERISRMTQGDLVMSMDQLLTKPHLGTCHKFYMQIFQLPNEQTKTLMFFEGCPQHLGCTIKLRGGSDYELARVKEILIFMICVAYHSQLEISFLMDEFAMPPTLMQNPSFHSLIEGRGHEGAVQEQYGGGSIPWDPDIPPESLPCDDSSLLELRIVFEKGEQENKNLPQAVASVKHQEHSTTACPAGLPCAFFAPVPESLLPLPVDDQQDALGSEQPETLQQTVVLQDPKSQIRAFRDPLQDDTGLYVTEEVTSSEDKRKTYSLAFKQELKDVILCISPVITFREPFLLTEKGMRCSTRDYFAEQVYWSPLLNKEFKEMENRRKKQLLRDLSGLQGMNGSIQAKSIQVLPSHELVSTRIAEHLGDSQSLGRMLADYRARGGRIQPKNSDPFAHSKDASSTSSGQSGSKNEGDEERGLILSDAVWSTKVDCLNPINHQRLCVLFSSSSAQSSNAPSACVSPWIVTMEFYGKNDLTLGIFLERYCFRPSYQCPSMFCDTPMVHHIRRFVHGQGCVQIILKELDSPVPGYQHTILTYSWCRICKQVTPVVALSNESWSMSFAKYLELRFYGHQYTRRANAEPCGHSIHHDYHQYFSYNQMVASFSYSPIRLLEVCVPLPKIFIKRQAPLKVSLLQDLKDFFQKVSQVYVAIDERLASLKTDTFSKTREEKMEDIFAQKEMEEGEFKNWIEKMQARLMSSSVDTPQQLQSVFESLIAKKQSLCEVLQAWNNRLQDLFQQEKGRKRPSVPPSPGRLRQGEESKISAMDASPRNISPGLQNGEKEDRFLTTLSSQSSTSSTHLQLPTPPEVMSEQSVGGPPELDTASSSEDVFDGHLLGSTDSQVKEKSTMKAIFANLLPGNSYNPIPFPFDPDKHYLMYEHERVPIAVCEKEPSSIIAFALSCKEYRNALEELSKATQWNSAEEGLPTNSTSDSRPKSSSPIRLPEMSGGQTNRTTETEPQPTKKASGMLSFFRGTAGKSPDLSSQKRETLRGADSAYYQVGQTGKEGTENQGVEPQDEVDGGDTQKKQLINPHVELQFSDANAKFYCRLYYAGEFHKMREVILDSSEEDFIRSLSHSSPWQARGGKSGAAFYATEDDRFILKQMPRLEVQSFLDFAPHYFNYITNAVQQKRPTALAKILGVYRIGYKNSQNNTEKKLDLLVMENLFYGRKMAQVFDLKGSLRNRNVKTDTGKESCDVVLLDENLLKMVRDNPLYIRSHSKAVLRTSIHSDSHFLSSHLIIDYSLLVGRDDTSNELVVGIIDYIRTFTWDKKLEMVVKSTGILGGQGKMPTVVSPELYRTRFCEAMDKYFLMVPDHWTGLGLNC
Sequence of Tyrosine-protein kinase Lyn (Homo sapiens) (P07948 2-512 limits assumed): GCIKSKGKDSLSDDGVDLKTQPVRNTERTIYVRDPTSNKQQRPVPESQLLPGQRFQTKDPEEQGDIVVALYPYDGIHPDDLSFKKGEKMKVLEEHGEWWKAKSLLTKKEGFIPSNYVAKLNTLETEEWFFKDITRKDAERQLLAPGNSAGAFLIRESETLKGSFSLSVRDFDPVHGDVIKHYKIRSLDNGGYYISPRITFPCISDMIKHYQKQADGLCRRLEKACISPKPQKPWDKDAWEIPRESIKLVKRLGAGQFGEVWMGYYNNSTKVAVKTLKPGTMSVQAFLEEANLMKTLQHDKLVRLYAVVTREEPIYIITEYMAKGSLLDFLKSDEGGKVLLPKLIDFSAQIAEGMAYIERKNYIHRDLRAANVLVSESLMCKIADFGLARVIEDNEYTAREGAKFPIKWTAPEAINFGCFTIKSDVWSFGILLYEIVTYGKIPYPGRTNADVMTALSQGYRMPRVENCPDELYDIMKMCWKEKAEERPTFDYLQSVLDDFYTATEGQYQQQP

| SMILES | inhibition [1] [%] | inhibition [2] [%] | inhibition [3] [%] | inhibition [4] [%] | inhibition [5] [%] | inhibition [6] [%] | inhibition [7] [%] | Activity [8] | inhibition [9] [%] | inhibition [10] [%] | inhibition [11] [%] | inhibition [12] [%] | inhibition [13] [%] |
| --- | --- | --- | --- | --- | --- | --- | --- | --- | --- | --- | --- | --- | --- |
| COc1cc(O)c2c(c1)/C=C/C[C@H](O)[C@H](O)C(=O)/C=C\C[C@H](C)OC2=O | 65.4 | 3.6 | -8.1 | 24.7 | 4.3 | 66 | -5.1 | Toxic | 89.4 | 30 | 46.6 | 64.9 | 33.6 |
| C=CC(=O)Nc1ccccc1Oc1nc(Nc2cnn(CCOC)c2)ncc1Cl | 13 | -8.4 | 6.3 | 9 | 15.2 | 61.2 | 2.8 | Non-Toxic | -7.9 | 33.1 | 33.1 | 54.1 | 0.2 |
| C=CC(=O)Nc1ccccc1Nc1nc(Nc2ccc(N3CCN(C)CC3)cc2)ncc1Cl | 42.5 | -7.2 | 2.5 | 3.2 | -2.8 | 76.3 | 16.5 | Toxic | 60 | 18.7 | 47.7 | 61.5 | 76 |
